{"source": "ChEMBL document CHEMBL1148762", "about": "“Lysosome and HER3 (ErbB3) selective anticancer agent kahalalide F: semisynthetic modifications and antifungal lead-exploration studies” (J Med Chem, 2007)", "key": {"Fusarium solani": {"tested_on": "Fusarium solani", "assay": "Fungicidal activity against Fusarium solani at 30 uM after 72 hrs by microtiter assay", "format": "functional, organism-based", "how_it_was_run": "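After 72 h of microtiter broth exposure at 30 µM, 20 µL from each well was plated onto compound-free potato dextrose agar and incubated 3 days at 28 °C. No regrowth was scored fungicidal; regrowth was scored fungistatic.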"}, "Fusarium oxysporum": {"tested_on": "Fusarium oxysporum", "assay": "Fungistatic activity against Fusarium oxysporum at 30 uM after 72 hrs by microtiter plate assay", "format": "functional, organism-based", "how_it_was_run": "(§1)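 Conidia come from 7-day potato dextrose agar cultures, filtered and set photometrically (625 nm) to 3 × 10^5 conidia/mL. They are exposed to compound at 30 µM in 96-well microdilution broth at 24 ± 1 °C under a 12 h photoperiod. After 72 h, 20 µL per well is subcultured on drug-free potato dextrose agar at 28 °C for 3 days. No regrowth is scored fungicidal; regrowth is scored fungistatic.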"}, "Fusarium proliferatum": {"tested_on": "Fusarium proliferatum", "assay": "Fungistatic activity against Fusarium proliferatum at 30 uM after 72 hrs by microtiter plate assay", "format": "functional, organism-based", "how_it_was_run": "as §1"}, "Cryptococcus neoformans": {"tested_on": "Cryptococcus neoformans", "assay": "Antimicrobial activity against Cryptococcus neoformans ATCC 90113", "format": "functional, organism-based"}, "[1]": {"tested_on": "Mycobacterium intracellulare", "assay": "Antimicrobial activity against Mycobacterium intracellular ATCC 23068", "format": "functional, organism-based"}, "[2]": {"tested_on": "Mycobacterium tuberculosis", "assay": "Antibacterial activity against Mycobacterium tuberculosis H37Rv at 16 ug/mL by micro plate alamar blue assay", "format": "functional", "how_it_was_run": "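M. tuberculosis H37Rv ATCC 27294 grown in BACTEC 12B medium; microplate Alamar blue assay (MABA). Primary screen at a single concentration of 16 µg/mL, read as percent inhibition.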"}, "Aspergillus fumigatus": {"tested_on": "Aspergillus fumigatus", "assay": "Antimicrobial activity against Aspergillus fumigatus ATCC 90906", "format": "functional, organism-based"}, "[3]": {"tested_on": "Mycobacterium tuberculosis", "assay": "Antibacterial activity against Mycobacterium tuberculosis H37Rv by micro plate alamar blue assay", "format": "functional"}, "Candida albicans": {"tested_on": "Candida albicans", "assay": "Antimicrobial activity against Candida albicans ATCC 90028", "format": "functional, organism-based"}, "Leishmania donovani": {"tested_on": "Leishmania donovani", "assay": "Antiparasitic activity against Leishmania donovani", "format": "functional, organism-based"}}, "note": "Active and inactive are the calls of the source. No cut-off for these calls is given here.", "data": [{"smiles": "C/C=C1\\NC(=O)[C@H](Cc2ccccc2)NC(=O)[C@@H](C(C)C)NC(=O)[C@@H]([C@@H](C)CC)NC(=O)[C@H](NC(=O)[C@H](NC(=O)[C@H](CCCNCc2ccc(F)cc2)NC(=O)[C@H]2CCCN2C(=O)[C@@H](NC(=O)[C@H](NC(=O)[C@H](NC(=O)[C@@H](NC(=O)CCCC(C)C)C(C)C)[C@H](C)O)C(C)C)C(C)C)[C@@H](C)CC)[C@@H](C)OC(=O)[C@H](C(C)C)NC1=O", "values": [{"measurement": "Activity", "setting": "Fusarium solani", "value": "Active"}, {"measurement": "Activity", "setting": "Fusarium oxysporum", "value": "Active"}, {"measurement": "Activity", "setting": "Fusarium proliferatum", "value": "Active"}]}, {"smiles": "C/C=C1\\NC(=O)[C@H](Cc2ccccc2)NC(=O)[C@@H](C(C)C)NC(=O)[C@@H]([C@@H](C)CC)NC(=O)[C@H](NC(=O)[C@H](NC(=O)[C@H](CCCNCCCCCC)NC(=O)[C@H]2CCCN2C(=O)[C@@H](NC(=O)[C@H](NC(=O)[C@H](NC(=O)[C@@H](NC(=O)CCCC(C)C)C(C)C)[C@H](C)O)C(C)C)C(C)C)[C@@H](C)CC)[C@@H](C)OC(=O)[C@H](C(C)C)NC1=O", "values": [{"measurement": "Activity", "setting": "Fusarium solani", "value": "Active"}, {"measurement": "Activity", "setting": "Fusarium oxysporum", "value": "Active"}, {"measurement": "Activity", "setting": "Fusarium proliferatum", "value": "Active"}]}, {"smiles": "C/C=C1\\NC(=O)[C@H](Cc2ccccc2)NC(=O)[C@@H](C(C)C)NC(=O)[C@@H]([C@@H](C)CC)NC(=O)[C@H](NC(=O)[C@H](NC(=O)[C@H](CCCN(CCCCCC)CCCCCC)NC(=O)[C@H]2CCCN2C(=O)[C@H](NC(=O)[C@@H](NC(=O)[C@@H](NC(=O)[C@H](NC(=O)CCCC(C)C)C(C)C)[C@@H](C)O)C(C)C)C(C)C)[C@@H](C)CC)[C@@H](C)OC(=O)[C@H](C(C)C)NC1=O", "values": [{"measurement": "MFC", "setting": "Cryptococcus neoformans", "value": "> 20", "unit": "µM"}, {"measurement": "MIC", "setting": "Cryptococcus neoformans", "value": "> 20", "unit": "µM"}, {"measurement": "MBC", "setting": "[1]", "value": "> 20", "unit": "µM"}, {"measurement": "MIC", "setting": "[1]", "value": "> 20", "unit": "µM"}, {"measurement": "inhibition at 16 µg/mL", "setting": "[2]", "value": 91, "unit": "%"}, {"measurement": "MFC", "setting": "Aspergillus fumigatus", "value": "> 20", "unit": "µM"}, {"measurement": "MIC", "setting": "Aspergillus fumigatus", "value": "> 20", "unit": "µM"}, {"measurement": "MIC", "setting": "[3]", "value": 9.4, "unit": "µg/mL"}, {"measurement": "MFC", "setting": "Candida albicans", "value": "> 20", "unit": "µM"}, {"measurement": "MIC", "setting": "Candida albicans", "value": "> 20", "unit": "µM"}]}, {"smiles": "C/C=C1\\NC(=O)[C@H](Cc2ccccc2)NC(=O)[C@@H](C(C)C)NC(=O)[C@@H]([C@@H](C)CC)NC(=O)[C@H](NC(=O)[C@H](NC(=O)[C@H](CCCNCCCCCC)NC(=O)[C@H]2CCCN2C(=O)[C@H](NC(=O)[C@@H](NC(=O)[C@@H](NC(=O)[C@H](NC(=O)CCCC(C)C)C(C)C)[C@@H](C)O)C(C)C)C(C)C)[C@@H](C)CC)[C@@H](C)OC(=O)[C@H](C(C)C)NC1=O", "values": [{"measurement": "IC50", "setting": "Leishmania donovani", "value": 17, "unit": "µg/mL"}, {"measurement": "IC50", "setting": "Cryptococcus neoformans", "value": 1.93, "unit": "µM"}, {"measurement": "IC50", "setting": "[1]", "value": "> 20", "unit": "µM"}, {"measurement": "IC50", "setting": "Aspergillus fumigatus", "value": 3.12, "unit": "µM"}, {"measurement": "IC50", "setting": "Candida albicans", "value": 5.69, "unit": "µM"}]}]}
